Columns and labels:
[1] = tested on: CCRF-CEM; assay: Compound was tested for antiviral activity by measuring its ability to inhibit HIV induced virus production in CEM cells; type: functional, Homo sapiens
[2] = tested on: MT2; assay: Inhibition of HIV-1 RF induced cytotoxicity in MT-2 cells; Inactive.; type: functional, cell-based
Procedure, shortened: (§1)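 MT-2 cells at 5×10^3 per well were infected with HIV-1 RF at MOI 0.005, chosen to give complete killing at 6 days. Triplicate wells received five half-log dilutions from 100 μM. After 6 days at 37 °C, XTT colorimetry gave viability. IC50 is the minimum concentration reducing CPE by 50%, calculated by semilog regression.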

[3] = tested on: Human immunodeficiency virus type 1 (RF/HAT ISOLATE); assay: Inhibition of HIV-1 RF viral production in MT-2 cells.; type: functional, Human immunodeficiency virus 1, MT2
[4] = tested on: CCRF-CEM; assay: Compound was tested for antiviral activity by measuring its ability to inhibit HIV induced cell killing in CEM cells; type: functional, cell-based; settings: Homo sapiens
Procedure, shortened: (§2)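 CEM cells at 5×10^3 per well were infected with HIV-1 RF at MOI 0.01, chosen to give complete cell killing by day 6. Five serial half-log dilutions starting at 100 μM were tested in triplicate. After 6 days at 37 °C, viability was read by XTT. IC50 is the minimum concentration inhibiting CPE by 50%, from semilog regression curve fitting.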

[5] = tested on: CCRF-CEM; assay: Inhibition of HIV-1 RF induced cytotoxicity in CEM cells; Inactive.; type: functional, cell-based; procedure, shortened: as §2
[6] = tested on: CCRF-CEM; assay: Compound was tested for antiviral activity by measuring its ability to inhibit HIV induced virus production in CEM cells; NT indicates nontoxic uM; type: functional, cell-based; settings: Homo sapiens
Procedure, shortened: (§3)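 Cytotoxicity was measured in uninfected cells with drug, in CEM or MT-2 at 5×10^3 per well. There were five half-log dilutions up to 100 μM, the highest concentration, in triplicate. Cells were incubated 6 days at 37 °C and viability was read by XTT. TC25 is the minimum concentration cutting viability by 25%; NT means nontoxic up to 100 μM.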

[7] = tested on: MT2; assay: Compound was tested for antiviral activity by measuring its ability to inhibit HIV induced virus production in MT-2 cells; NT indicates nontoxic uM; type: functional, cell-based; procedure, shortened: as §3
[8] = tested on: MT2; assay: Compound was tested for antiviral activity by measuring its ability to inhibit HIV induced cell killing in MT-2 cells; type: functional, cell-based; settings: Homo sapiens; procedure, shortened: as §1

Structure (SMILES) | TC25 [1] [µM] | IC50 [2] | TC25 [3] [µM] | IC50 [4] [µM] | IC50 [5] | TC25 [6] | TC25 ([7]; Homo sapiens) | TC25 [7] | IC50 [8] [µM] | NT [7]
COc1ccc(CSCC2(CSCc3ccc(OC)cc3)NC(=O)NC2=O)cc1 | 6 | Nontoxic up to 100uM | 6 | 23 | – | – | – | – | – | –
O=C1NC(=O)C(CSCc2cccnc2)(CSCc2cccnc2)N1 | – | Nontoxic up to 100uM | – | – | Nontoxic up to 100uM | Nontoxic up to 100uM | Nontoxic up to 100uM | – | – | –
COC(=O)c1ccc(CSCC2(CSCc3ccc(C(=O)OC)cc3)NC(=O)NC2=O)cc1 | 25 | Nontoxic up to 100uM | 10 | – | Nontoxic up to 100uM | – | – | – | – | –
S=C1NC(=S)C(CSCc2ccccc2)(CSCc2ccccc2)N1 | 16 | – | 16 | – | Nontoxic up to 100uM | – | – | – | – | –
O=C1NC(=O)C(CSCC2CCCCC2)(CSCC2CCCCC2)N1 | 8 | Nontoxic up to 100uM | 12 | – | Nontoxic up to 100uM | – | – | – | – | –
O=C1NC(=O)C(CSCc2ccc([N+](=O)[O-])cc2)(CSCc2ccc([N+](=O)[O-])cc2)N1 | 9 | Nontoxic up to 100uM | 5 | 19 | – | – | – | – | – | –
O=C1NC(=O)C(CSC(=O)c2ccccc2)(CSC(=O)c2ccccc2)N1 | 31 | Nontoxic up to 100uM | 5 | 7 | – | – | – | – | – | –
O=C1NC(=O)C(CSCc2cccs2)(CSCc2cccs2)N1 | – | Nontoxic up to 100uM | 17 | – | Nontoxic up to 100uM | Nontoxic up to 100uM | – | – | – | –
N#Cc1ccc(CSCC2(CSCc3ccc(C#N)cc3)NC(=O)NC2=O)cc1 | 15 | Nontoxic up to 100uM | 8 | 25 | – | – | – | – | – | –
O=C1NC(=O)C(COCc2ccccc2)(COCc2ccccc2)N1 | >100 | Nontoxic up to 100uM | 87 | – | Nontoxic up to 100uM | – | – | – | – | –
NC(CSCc1ccccc1)(CSCc1ccccc1)C(=O)O | – | Nontoxic up to 100uM | 60 | – | Nontoxic up to 100uM | Nontoxic up to 100uM | – | – | – | –
O=C1NC(=O)C(CSCc2ccc(C(=O)O)cc2)(CSCc2ccc(C(=O)O)cc2)N1 | – | Nontoxic up to 100uM | – | – | Nontoxic up to 100uM | Nontoxic up to 100uM | – | Nontoxic up to 100uM | – | –
O=C1NC(=O)C(CSCc2ccccn2)(CSCc2ccccn2)N1 | – | – | – | – | Nontoxic up to 100uM | Nontoxic up to 100uM | Nontoxic up to 100uM | – | 81 | –
O=C1NC(=O)C(CSCc2ccccc2)N1 (configuration not stated) | 5 | – | 2 | – | Nontoxic up to 100uM | – | – | – | – | –
O=C1NC(=O)C(CSc2ccncc2)(CSc2ccncc2)N1 | – | Nontoxic up to 100uM | – | – | Nontoxic up to 100uM | Nontoxic up to 100uM | – | – | – | Nontoxic up to 100uM
O=C1NC(=O)C(CSCc2ccncc2)(CSCc2ccncc2)N1 | – | Nontoxic up to 100uM | 45 | 53 | – | Nontoxic up to 100uM | – | – | – | –
Nc1ccc(CSCC2(CSCc3ccc(N)cc3)NC(=O)NC2=O)cc1 | – | – | 16 | 88 | – | Nontoxic up to 100uM | – | – | 6 | –
O=C1NC(=O)C(CS)(CSCc2ccccc2)N1 (configuration not stated) | 34 | – | 50 | – | Nontoxic up to 100uM | – | – | – | – | –
O=C1NC(=O)C(CSCc2ccccc2)(CSCc2ccccc2)N1 | – | – | – | – | Nontoxic up to 100uM | Nontoxic up to 100uM | – | Nontoxic up to 100uM | 17 | –
O=C1NC(=O)C(CS)(CS)N1 | 3 | Nontoxic up to 100uM | 0.8 | 0.6 | – | – | – | – | – | –
O=C1NC(=O)C(CSCc2ccc(Br)cc2)(CSCc2ccc(Br)cc2)N1 | 16 | Nontoxic up to 100uM | 7 | – | Nontoxic up to 100uM | – | – | – | – | –
O=C1NC(=O)C(CSc2ccccc2)(CSc2ccccc2)N1 | 64 | – | 50 | – | Nontoxic up to 100uM | – | – | – | – | –
O=C1NC(=O)C(CSCCO)(CSCc2ccccc2)N1 (configuration not stated) | – | Nontoxic up to 100uM | – | – | Nontoxic up to 100uM | Nontoxic up to 100uM | Nontoxic up to 100uM | – | – | –
O=C1NC(=O)C(CSCc2cccc3ccccc23)(CSCc2cccc3ccccc23)N1 | – | Nontoxic up to 100uM | – | – | Nontoxic up to 100uM | Nontoxic up to 100uM | Nontoxic up to 100uM | – | – | –
